pIC50: −log10 of the molar value. Activity calls are given as the source filed them. The calls are words filed in the database; no cut-off is given here.
How the values were obtained:
[1] = Cytotoxicity against CHOK1 cells at 100 uM after 72 hrs by CellTiter-Glo luminescence assay; assay type: cell-based, Cricetulus griseus; conditions: chinese hamster, CHO-K1 cells; read-out: INH
Method in brief: (§1)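 1250 cells per well in serum-free medium (F12 for CHO-K1 and A549, DMEM for M14). Compounds given as 10-point 1:3 serial dilutions from a 300 µM stock, plus a gefitinib control. Incubated 72 h at 37 °C, 5% CO2. CellTiter-Glo added for 15 min at room temperature, then luminescence read. Viability normalized to media-only wells (0%) and 1% DMSO wells (100%). Run in triplicate.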

[2] = system: A549; test: Cytotoxicity against human A549 cells at 100 uM after 72 hrs by CellTiter-Glo luminescence assay; assay type: functional; conditions: A549, 72 h; method in brief: as §1
[3] = system: M14; test: Cytotoxicity against human M14 cells at 100 uM after 72 hrs by CellTiter-Glo luminescence assay; assay type: functional; conditions: M14, 72 h; method in brief: as §1
[4] = system: SK-MEL-28; test: Cytotoxicity against human SK-MEL-28 cells expressing B-raf V600E mutant; assay type: functional, cell-based
[5] = Cytotoxicity against human M238 cells expressing B-raf V600E mutant; assay type: functional, cell-based
[6] = Cytotoxicity against human M249 cells expressing B-raf V600E mutant; assay type: functional, cell-based
[7] = Cytotoxicity against human M321 cells expressing B-raf V600E mutant; assay type: functional, cell-based
[8] = Cytotoxicity against human M263 cells expressing B-raf V600E mutant; assay type: functional, cell-based
[9] = Cytotoxicity against human M229 cells expressing B-raf V600E mutant; assay type: functional, cell-based
[10] = Cytotoxicity against human M262 cells expressing B-raf V600E mutant; assay type: functional, cell-based
[11] = system: M14; test: Cytotoxicity against human M14 cells expressing […] mutant; assay type: functional, cell-based
[12] = system: M14; test: Cytotoxicity against human M14 cells assessed as cell viability after 4 hrs using GF-AFC as substrate by ApoTox-Glo triplex assay; assay type: functional, cell-based
Method in brief: (§2)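 M14 #5 cells, 1250 per well in serum-free DMEM, pre-incubated 4 h at 37 °C, 5% CO2. Compounds added as 1:3 serial dilutions; incubated 4, 24, 48 and 72 h. Per time point, a reagent containing 400 µM GF-AFC (live-cell protease) and 400 µM bis-AAF-R110 (dead-cell protease) was added for 30 min at 37 °C, then fluorescence was read. Caspase-Glo 3/7 was added next, 30 min at room temperature, then luminescence.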

[13] = system: M14; test: Induction of apoptosis human M14 cells assessed as caspase activity at 100 uM after 4 to 72 hrs using DEVD peptide as substrate by ApoTox-Glo triplex assay; assay type: functional, cell-based; method in brief: as §2
[14] = system: SK-MEL-28; test: Cytotoxicity against human SK-MEL-28 cells expressing B-raf V600E mutant after 48 hrs by hexosaminidase assay; assay type: functional, cell-based
Method in brief: (§3)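 SK-MEL-28 or B16/F10 cells plated in 96-well plates, grown overnight, then treated with 0–50 µM compound for 48 h. Cells washed with PBS, given hexosaminidase substrate for 30 min at 37 °C, then developer. Absorbance read at 405 nm. Percent viability = treated/control absorbance × 100.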

[15] = target: T1, Protein deacetylase HDAC6 (Homo sapiens) (UniProt Q9UBN7); test: Inhibition of HDAC6 (unknown origin) up to 100 uM
T1 sequence (whole entry): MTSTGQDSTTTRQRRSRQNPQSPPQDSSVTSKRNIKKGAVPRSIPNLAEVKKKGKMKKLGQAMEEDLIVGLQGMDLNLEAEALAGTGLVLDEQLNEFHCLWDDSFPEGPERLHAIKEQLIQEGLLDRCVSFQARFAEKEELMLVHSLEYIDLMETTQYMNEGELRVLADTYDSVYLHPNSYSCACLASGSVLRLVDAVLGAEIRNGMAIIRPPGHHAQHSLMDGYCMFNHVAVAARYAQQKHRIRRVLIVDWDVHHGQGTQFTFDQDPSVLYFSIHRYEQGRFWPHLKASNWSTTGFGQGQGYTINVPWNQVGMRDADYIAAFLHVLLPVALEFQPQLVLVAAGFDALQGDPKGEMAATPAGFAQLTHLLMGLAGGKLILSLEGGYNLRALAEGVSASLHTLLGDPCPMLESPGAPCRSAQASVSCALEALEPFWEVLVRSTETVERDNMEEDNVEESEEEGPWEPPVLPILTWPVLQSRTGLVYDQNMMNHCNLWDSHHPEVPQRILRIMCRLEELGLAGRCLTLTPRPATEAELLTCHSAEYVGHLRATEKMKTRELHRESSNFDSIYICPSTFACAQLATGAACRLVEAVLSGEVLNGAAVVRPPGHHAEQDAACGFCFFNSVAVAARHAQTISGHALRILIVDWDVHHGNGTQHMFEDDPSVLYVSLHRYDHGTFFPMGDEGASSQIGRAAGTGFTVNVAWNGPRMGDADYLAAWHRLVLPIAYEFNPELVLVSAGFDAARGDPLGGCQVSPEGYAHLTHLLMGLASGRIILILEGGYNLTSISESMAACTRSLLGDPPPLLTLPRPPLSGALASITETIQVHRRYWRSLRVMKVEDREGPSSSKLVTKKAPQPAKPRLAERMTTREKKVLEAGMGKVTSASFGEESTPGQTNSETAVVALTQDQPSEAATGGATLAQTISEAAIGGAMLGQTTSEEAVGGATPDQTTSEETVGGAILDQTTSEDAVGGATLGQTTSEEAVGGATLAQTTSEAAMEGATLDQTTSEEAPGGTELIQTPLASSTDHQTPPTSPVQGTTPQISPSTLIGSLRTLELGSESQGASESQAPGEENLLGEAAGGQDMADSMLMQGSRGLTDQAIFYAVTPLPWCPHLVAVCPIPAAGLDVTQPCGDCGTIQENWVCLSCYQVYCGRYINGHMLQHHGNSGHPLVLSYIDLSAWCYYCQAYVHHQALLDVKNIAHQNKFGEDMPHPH

[16] = system: M14; test: Cytotoxicity against human M14 cells assessed as cell viability at 100 uM after 48 hrs by CellTiter-Glo luminescence assay; assay type: functional, cell-based
Method in brief: (§4)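 M14 cells, 1250 per well, in serum-free DMEM. Compounds given in 10-point 1:3 dilution series starting at 100 µM; controls were gefitinib, doxorubicin and ionomycin. Incubated at 37 °C, 5% CO2. CellTiter-Glo luminescence read at 4, 24, 48 and 72 h. Viability normalized to media-only wells and 1% DMSO-treated wells.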

[17] = system: M14; test: Cytotoxicity against human M14 cells after 72 hrs by CellTiter-Glo luminescence assay; assay type: functional, cell-based; method in brief: as §1
[18] = system: M14; test: Cytotoxicity against human M14 cells assessed as cell viability at 100 uM after 4 hrs by CellTiter-Glo luminescence assay; assay type: functional, cell-based; method in brief: as §4
[19] = system: B16-F10; test: (§5) Cytotoxicity against mouse B16F10 cells expressing p53 mutant after 48 hrs by hexosaminidase assay; assay type: functional, cell-based; method in brief: as §3
[20] = as §5; assay type: functional, cell-based; conditions: B16-F10, 48 h; method in brief: as §3
[21] = target: Histone deacetylase 1 (Homo sapiens) (UniProt Q13547); test: Inhibition of HDAC1 (unknown origin) up to 100 uM
[22] = target: Histone deacetylase 2 (Homo sapiens) (UniProt Q92769); test: Inhibition of HDAC2 (unknown origin) up to 100 uM
[23] = system: M14; test: Cytotoxicity against human M14 cells assessed as cell viability at 100 uM after 24 hrs by CellTiter-Glo luminescence assay; assay type: functional, cell-based; method in brief: as §4

Chain of Histone deacetylase 2 (Homo sapiens) (Q92769 whole entry): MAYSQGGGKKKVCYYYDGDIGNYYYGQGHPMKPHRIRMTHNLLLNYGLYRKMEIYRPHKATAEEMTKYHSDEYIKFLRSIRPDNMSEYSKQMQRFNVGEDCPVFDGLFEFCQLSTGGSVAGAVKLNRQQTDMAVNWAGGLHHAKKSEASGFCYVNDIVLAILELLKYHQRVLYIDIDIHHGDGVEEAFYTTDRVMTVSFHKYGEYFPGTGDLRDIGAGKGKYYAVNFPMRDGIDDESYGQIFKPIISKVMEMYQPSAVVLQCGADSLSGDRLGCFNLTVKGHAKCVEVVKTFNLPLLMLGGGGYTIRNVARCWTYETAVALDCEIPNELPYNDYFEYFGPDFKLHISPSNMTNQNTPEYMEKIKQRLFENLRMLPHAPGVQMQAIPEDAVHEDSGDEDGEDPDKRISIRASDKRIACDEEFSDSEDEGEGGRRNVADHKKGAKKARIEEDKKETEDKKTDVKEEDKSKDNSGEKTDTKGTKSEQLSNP
Chain of Histone deacetylase 1 (Homo sapiens) (Q13547 whole entry): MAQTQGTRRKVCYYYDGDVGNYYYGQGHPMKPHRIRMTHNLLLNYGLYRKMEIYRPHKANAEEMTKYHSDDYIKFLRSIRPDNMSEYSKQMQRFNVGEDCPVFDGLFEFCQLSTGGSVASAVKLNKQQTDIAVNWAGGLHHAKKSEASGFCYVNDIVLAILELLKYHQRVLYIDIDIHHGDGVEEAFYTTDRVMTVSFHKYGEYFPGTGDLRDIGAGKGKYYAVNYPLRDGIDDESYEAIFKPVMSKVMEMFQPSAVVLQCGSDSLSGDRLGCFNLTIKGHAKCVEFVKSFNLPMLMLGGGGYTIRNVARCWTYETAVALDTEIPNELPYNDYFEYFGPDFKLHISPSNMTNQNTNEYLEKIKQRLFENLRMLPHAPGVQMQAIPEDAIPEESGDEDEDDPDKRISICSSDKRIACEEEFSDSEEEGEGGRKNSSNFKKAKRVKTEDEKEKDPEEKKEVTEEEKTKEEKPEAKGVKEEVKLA

CCC[C@@H]1CNC(=O)C(=O)N1C[C@@H]1CCCN1C[C@@H](Cc1ccc(O)cc1)N1C[C@@H](Cc2ccc(O)cc2)N(CC(CC)c2ccccc2)C(=O)C1=O (stereo partly drawn) gave a cytotoxicity at 72 h, 100 µM [1] of 59%, an inhibition at 100 µM [2] of 8% and an inhibition at 100 µM [3] of 14%.

Molecule CCC[C@@H]1CNC(=O)C(=O)N1C[C@@H]1CCCN1C[C@@H](Cc1ccc(O)cc1)N1C[C@H](Cc2ccc(O)cc2)N(CC(CC)c2ccccc2)C(=O)C1=O (stereo partly drawn) has a cytotoxicity at 72 h, 100 µM [1] of 48%, an inhibition at 100 µM [2] of 4% and an inhibition at 100 µM [3] of 7%.

CCCS(=O)(=O)Nc1ccc(F)c(C(=O)c2c[nH]c3ncc(-c4ccc(Cl)cc4)cc23)c1F [VEMURAFENIB] gave a pIC50 [4] of 7.00, a pIC50 [5] of 7.00 and a pIC50 [6] of 7.00. The pIC50 [7] was 7.00, the pIC50 [8] was 7.00 and the pIC50 [9] was 7.00. The pIC50 [10] was 7.00 and the pIC50 [11] was 6.82.

For CCC[C@@H]1CNC(=O)C(=O)N1C[C@@H]1CCCN1C[C@H](Cc1ccc(O)cc1)N1C[C@H](Cc2ccc(O)cc2)N(CC(CC)c2ccccc2)C(=O)C1=O (stereo partly drawn), the cytotoxicity at 72 h, 100 µM [1] was 27%, the inhibition at 100 µM [2] was 0% and the inhibition at 100 µM [3] was 10%.

In the case of C[C@H](CCC(=O)O)C[C@H](C)C[C@H](C)C(=O)/C=C(\O)[C@H](C)C[C@H](C)C/C=C/[C@@H](C)[C@@H](O)[C@@H](C)[C@@H](O)C[C@@H]1CC[C@@](C)([C@H]2CC[C@@](C)([C@@H](C)O)O2)O1, the Activity [12] was “Dose-dependent effect” and the Activity [13] was “inactive”.

CCC[C@@H]1CNC(=O)C(=O)N1C[C@@H]1CCCN1C[C@@H](Cc1ccc(O)cc1)N1C[C@H](Cc2ccc(O)cc2)N(CC2CCCC2)C(=O)C1=O showed a cytotoxicity at 72 h, 100 µM [1] of 19%, an inhibition at 100 µM [2] of 16% and an inhibition at 100 µM [3] of 23%.

With O=C1NC[C@H](Cc2ccccc2)N(C[C@@H]2CCCN2C[C@H](Cc2ccccc2)N2C[C@H](Cc3ccc(O)cc3)N(CCC34CC5CC(CC(C5)C3)C4)C(=O)C2=O)C1=O the inhibition [14] was “Dose-dependent effect”, the inhibition [15] was “inactive” and the Activity [16] was “Active”. The inhibition [17] was “Dose-dependent effect”, the pIC50 ([17]; M14, 72 h) was 6.12 and the Activity [18] was “inactive”. For the same molecule, the inhibition [19] was “Dose-dependent effect”, the pIC50 [20] was 5.94 and the inhibition [21] was “inactive”. For the same molecule, the inhibition [22] was “inactive” and the Activity [23] was “Active”.

From ChEMBL document CHEMBL3232843, “Novel pyrrolidine diketopiperazines selectively inhibit melanoma cells via induction of late-onset apoptosis” (J Med Chem, 2014)
